Residues, ends and D or L forms follow the SMILES beside them. *: point of attachment. Cbz = O=C(OCc1ccccc1)*
Assays:
Id1 [1] = molecular target: T1, Id1 (Mus musculus, UniProt P20067); assay: Circular dichroism; assay type: binding; conditions: AGX51 0–50 μM; AGXA 0–110 μM in DMSO
T1 sequence (P20067 1-148 isoform P20067-2): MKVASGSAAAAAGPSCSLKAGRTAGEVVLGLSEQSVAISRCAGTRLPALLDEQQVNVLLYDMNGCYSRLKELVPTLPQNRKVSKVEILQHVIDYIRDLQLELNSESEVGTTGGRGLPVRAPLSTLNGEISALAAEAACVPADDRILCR

[2] = molecular target: T2, NanoLuc luciferase ID1 fusion protein (Homo sapiens, UniProt P41134); assay: NanoBRET target engagement assay in permeabilized 293T cells; assay type: binding
T2 sequence (P41134 1-155): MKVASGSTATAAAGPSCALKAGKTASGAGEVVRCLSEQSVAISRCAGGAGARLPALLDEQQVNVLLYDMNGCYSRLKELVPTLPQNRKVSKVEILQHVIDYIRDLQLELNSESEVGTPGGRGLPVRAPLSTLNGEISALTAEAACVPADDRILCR
Procedure, shortened: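 293T cells transfected with an N-terminal NanoLuc–ID1 fusion construct and plated 24 h later. Cells received 2 µM fluorescent tracer plus 0–60 µM competitor, then were permeabilised with digitonin (50 µg/mL). NanoBRET Nano-Glo substrate was added and the BRET ratio read, following the kit protocol for intracellular target engagement.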

ID1, ID2, ID3, and ID4 = assay: Western blot for ID proteins in HCT116 cells; assay type: cell-based, human; conditions: HCT116, 0–10 μM AGXA, 24 h
HCT116 cells = assay: HCT116 cell viability; assay type: cell-based, human; conditions: cell-based assays (HCT116 and 4T1)
Procedure, shortened: (§1)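 MTT viability: cells seeded at 5000/well and left overnight, then exposed to the test compound for 24 h. MTT (5 mg/mL) was added for 4 h, medium removed and formazan dissolved in DMSO. Absorbance was read at 570 nm.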

[3] = system: choroidal neovascularization; assay: Laser-induced choroidal neovascularization; assay type: in vivo, mouse; conditions: intravitreal 1 μg dose, day 14
Procedure, shortened: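 Female C57BL/6 mice aged 4–6 weeks had laser rupture of Bruch's membrane at three sites per eye. Test compounds (1 or 5 µg) or DMSO were given intravitreally. At day 14, choroidal flat mounts were stained with FITC-Griffonia simplicifolia lectin, and CNV area was measured by fluorescence image analysis by an observer masked to group.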

Id1 [4] = molecular target: T1, Id1; assay: Western blot for Id1 in 4T1 cells; assay type: cell-based; conditions: 4T1, 0–20 μM AGXA, 24 h
Procedure, shortened: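 4T1 cells were treated 24 h, collected by trypsinization, washed in PBS and lysed in sucrose/Tris pH 8.0/400 mM NaCl/MgCl2/0.5% NP40 buffer with protease inhibitors. Id1 immunoblots were quantified from 700 and 800 channel intensities, blank-subtracted and normalized to tubulin; IC50 reported from blots.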

Id1-E47 interaction = molecular target: T3, Id1-E47 interaction (Mus musculus, UniProt P20067); assay: In vitro electrophoretic mobility shift assay; assay type: biochemical; conditions: data not shown
T3 sequence (P20067 1-148 isoform P20067-2): T1 sequence (P20067 1-148 isoform P20067-2)
Procedure, shortened: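 Bacterially purified full-length E47 was mixed with a 32P-labelled E-box probe from the muscle creatine kinase enhancer, plus BSA, DTT, poly dI-dC, salmon sperm DNA and HeLa nuclear extract, with or without purified full-length Id1. Test compounds in DMSO (or DMSO alone) were added at rising concentrations for 30 min. Complexes were resolved on 5% native PAGE and autoradiographed.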

Id proteins = assay: Degradation of Id proteins in cells; assay type: cell-based; conditions: data not shown
Cell viability assays = assay type: cell-based; conditions: data not shown
Procedure, shortened: as §1

Id1 (59–104) = molecular target: T4, Id1 (59–104) (Mus musculus, UniProt P20067); assay: UV crosslinking of AGX51-XL2 to purified Id1 and mass spectrometry; assay type: binding; conditions: UV light 20 minutes
T4 sequence (P20067 59-104): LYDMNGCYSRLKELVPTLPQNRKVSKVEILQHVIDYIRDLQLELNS
Procedure, shortened: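 Purified Id1 (aa 59–104, 1 µg) was mixed in the dark with 19.7 ng of a benzophenone photoreactive test-compound analog in DMSO and UV-irradiated for 20 min, with a no-UV control. Samples were run in the dark on a 15% denaturing gel and silver stained. Bands were excised for mass spectrometry.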

E47 = molecular target: T5, E47 (Homo sapiens, UniProt P15923); assay: UV crosslinking of AGX51-XL2 to E47 and mass spectrometry; assay type: binding; conditions: data not shown
T5 sequence (P15923 1-651 isoform P15923-2): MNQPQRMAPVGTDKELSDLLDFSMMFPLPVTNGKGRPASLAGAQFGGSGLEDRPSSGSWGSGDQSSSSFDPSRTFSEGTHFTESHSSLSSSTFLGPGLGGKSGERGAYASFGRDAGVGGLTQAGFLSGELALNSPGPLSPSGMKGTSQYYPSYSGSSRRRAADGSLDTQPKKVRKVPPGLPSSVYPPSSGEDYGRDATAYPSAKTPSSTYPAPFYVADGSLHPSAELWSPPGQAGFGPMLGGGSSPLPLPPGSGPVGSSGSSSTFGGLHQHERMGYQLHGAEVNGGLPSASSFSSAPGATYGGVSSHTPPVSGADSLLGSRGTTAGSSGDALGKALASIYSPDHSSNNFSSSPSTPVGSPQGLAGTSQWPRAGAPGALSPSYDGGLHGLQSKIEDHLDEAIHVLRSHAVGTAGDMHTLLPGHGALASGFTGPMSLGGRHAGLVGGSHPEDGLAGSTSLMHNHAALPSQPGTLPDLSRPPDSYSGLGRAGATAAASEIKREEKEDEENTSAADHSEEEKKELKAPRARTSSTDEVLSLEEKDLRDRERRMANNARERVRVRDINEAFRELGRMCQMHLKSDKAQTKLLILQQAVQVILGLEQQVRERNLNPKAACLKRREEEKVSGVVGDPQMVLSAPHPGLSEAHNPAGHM

FLAG-ID1 = molecular target: T6, FLAG-ID1 (Homo sapiens, UniProt P41134); assay: Ubiquitylation assay in HCT116 and U87 glioma cells; assay type: cell-based; conditions: 60 μM AGX51 2 h, then 20 μM MG132 for 6 h
T6 sequence (P41134 1-155): T2 sequence (P41134 1-155)
Procedure, shortened: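 HCT116 cells co-transfected with FLAG-tagged ID1 and HA-ubiquitin. After 36 h they were exposed to 60 µM test compound for 2 h, then 20 µM MG132 for a further 6 h. Cells were washed in ice-cold PBS, lysed in TBS (50 mM Tris pH 8.0, 150 mM NaCl) containing 2% SDS, and boiled for 10 min.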

6-chloro-2-methyl-N-(4-propoxyphenyl)quinolin-4-amine hydrochloride [AGXA]
effect on Id1 secondary structure (CD spectra) (Id1 [1]): greater activity than AGX51 | competition with the AGX51 tracer (BRET ratio) ([2]; 2 μM AGX51 tracer, 0–60 μM competitor, 50 μg/mL digitonin): more efficiently | ID1 protein levels relative to AGX51 (ID1, ID2, ID3, and ID4): reduced Id protein levels at lower concentrations than AGX51 | reduction in IC50 values relative to AGX51 (HCT116 cells): ~4 fold | area of CNV, AGXA compared with AGX51 [3]: worked better than AGX51 | Id1 protein levels relative to AGX51 (Id1 [4]): reduced Id protein levels at lower concentrations than AGX51

CC(C)c1ccc(NNC(=O)c2cc3ccccc3s2)cc1 [AGX8, N’-(4-isopropylphenyl)benzo[b]thiophene-2-carbohydrazide]
concentrations required to perturb Id1 in the EMSA assay, relative to AGX51 (Id1-E47 interaction): higher concentrations | concentrations required to degrade Id proteins in cells, relative to AGX51 (Id proteins): higher concentrations | IC50 in cell viability assays, relative to AGX51 (Cell viability assays): higher IC50

COc1ccccc1C(CCN(Cc1ccccc1)C(=O)CCOCCOCCNC(=O)CCC1=[N+]2C(=Cc3ccc(-c4ccc[nH]4)n3[B-]2(F)F)C=C1)c1ccc2c(c1)OCO2 (stereo not shown) [AGX51 tracer, 3-(17-(benzo[d][1,3]dioxol-5-yl)-14-benzyl-17-(2-methoxyphenyl)-3,13-dioxo-7,10-dioxa-4,14-diazaheptadecyl)-5,5-difluoro-7-(1H-pyrrol-2-yl)-5H-5λ4-dipyrrolo[1,2-c:2’,1’-f][1,3,2]diazaborinin-4-ium]
BRET ratio ([2]; tracer 0–4 μM, digitonin-permeabilized 293T cells): dose-dependent increase in the BRET ratio

O=C(NCCC(c1ccccc1)c1ccccc1)c1ccc(C(=O)c2ccccc2)cc1 [AGX51-XL2, 4-benzoyl-N-(3,3-diphenylpropyl)bezamide]
covalent binding to Id1 after UV exposure (Id1 (59–104)): covalently binding to Id1 at six residues (V73, P74, T75, P77, Q78, and R80) | covalent binding to E47 (E47): nor was there evidence of AGX51-XL2 binding to E47

CC(C)C[C@@H](C=O)NC(=O)[C@H](CC(C)C)NC(=O)[C@H](CC(C)C)NC(=O)OCc1ccccc1 [MG132] (Cbz-Leu-Leu-Leu-aldehyde)
ID1 ubiquitylation (FLAG-ID1): ID1 ubiquitylation was observed
